Rows were chosen to be rich in hits. Some 3.1% of all compounds tested hit in one or more screens of this group.
PAX8 reporter: PAX8 transcriptional activity inhibition. RMG-I TPO-luciferase reporter, SteadyGlo, 24 h. inhibition, % at 12.6 µM. actives 1.2% (n = 360,000). AID 652154;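 active means mean replicate inhibition at least 60% with every replicate also reaching 60%; inconclusive means only one of the two criteria is met; inactive means mean below 60% and not all replicates reaching 60%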;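 further: luciferase light reporting Pax8 driven TPO promoter activity; plate controls were median of neutral control wells for no effect and mitoxantrone controls for full effect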
FGF22 binding-1: binders of recombinant human FGF22 by thermal shift; Q9HCT0; SYPRO orange fluorescence; percent of sucrose octasulfate shift, DMSO zero; activity (Tm shift, normalised), % at 9.99 µM; actives 1.5% (n = 340,000); AID 651658;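 active means mean Tm shift, scaled 0 neutral to 100 positive control, at about 1.3% or above, every replicate too, limit read from the data; inconclusive means no clear call, values can overlap the other calls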
Target sequence (Q9HCT0 whole entry, looked up): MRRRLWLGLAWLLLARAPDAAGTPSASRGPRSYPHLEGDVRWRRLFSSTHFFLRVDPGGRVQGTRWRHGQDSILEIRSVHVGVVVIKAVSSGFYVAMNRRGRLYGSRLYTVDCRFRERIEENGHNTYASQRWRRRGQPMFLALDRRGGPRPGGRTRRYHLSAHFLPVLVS
PGC1a acetyl inh: lowers PGC1a acetylation signal in U2OS cells; AlphaScreen anti-acetyl-lysine; with virally co-expressed GCN5 acetyltransferase; inhibition, % at 15.6 µM; actives 0.17% (n = 350,000); AID 651687;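 active means every replicate shows inhibition of at least 40%; inconclusive means mean inhibition at least 40% but some replicate below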;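 further: 0% = neutral control wells and 100% = positive control wells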
Env fusion inh: inhibitors of HIV Env-mediated cell fusion | HeLa-JRFL Env/CEM21 cell fusion, luciferase | inhibition, % at 12.3 µM | actives 1.1% (n = 360,000);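 active means mean replicate inhibition score of at least 50 and every replicate individually at or above 50; inconclusive means only one of the two criteria met; inactive means mean below 50 and not all replicates reaching 50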;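 further: 0% = plate neutral controls and 100% = maraviroc near 300 nM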
FN deposit inh: fibronectin deposition inhibition; AH1F fibroblasts, Alexa488-fibronectin deposition fluorescence, overnight; actives 0.086% (n = 350,000); AID 743247; inhibition, % at 12.6 µM;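 active means mean inhibition across replicates of 30% or more, regardless of how many single replicates reach that level; inconclusive means mean under 30% yet at least half of replicates reach 30%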;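 further: positive control wells lacked labelled fibronectin entirely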
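material = AH1F fibroblast monolayer depositing Alexa488-labelled fibronectin into matrix | amount = 10000 AH1F cells/well | buffer or medium = DMEM plus 2% serum, read in PBS | incubation = 1 h cell adhesion before compound, then overnight fibronectin incubation | detection = fluorescence at 485 nm excitation, 525 nm emission | evaluation = percent inhibition as loss of matrix-bound fibronectin fluorescence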
EWS-Fli block: EWS/Fli transcriptional activity inhibition. actives 0.67% (n = 350,000). inhibition, % at 12.6 µM. A673 NR0B1-luciferase reporter, viability-normalised;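 active means mean inhibition of at least 50% after viability correction, with every replicate also passing that limit; inconclusive means mean reaches 50% but only one of two replicates passes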;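 further: firefly luciferase signal divided by Alamar Blue viability fluorescence both relative to DMSO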
FGF22 binding-2: binds human FGF22 shifting its melting temperature; thermal shift activity, °C (ΔTm) at 38 µM; actives 2% (n = 1,000); shares compounds with FGF22 binding-1; recombinant FGF22 thermal shift, SYPRO orange fluorescence; AID 720646;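 active means fitted rise in melting shift crosses a set limit at or below the top valid dose tested; inconclusive means flat fit at mid-level activity, or a poor quality fit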
FGF22 TSA: binds human FGF22 shifting its melting temperature. shares compounds with FGF22 binding-1. Thermal shift assay, SYPRO orange, melting temperature shift. Tm shift (activity), % at 38 µM. 50 tested, under 10 active. AID 743017;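 active means compounds whose fitted dose curve of melting temperature shift rises past a set threshold within the tested doses; inconclusive means flat curve at moderate activity, or poor curve fit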
TSA no protein: compound-only SYPRO artifact for FGF22 binders; shares compounds with FGF22 binding-1; compound-only SYPRO orange thermal shift counter-screen, no protein; AC50, µM (titrated, usually from 38 µM); actives 2% (n = 1,000); AID 743019;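 active means rising signal whose fitted curve reaches the 0.54 level within the top valid dose, showing a melting point, actives reach about 13 µM in these data; inactive means the rest, including activity in the opposite direction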; further: value is where the raw curve crosses a fixed level and not half-maximal
* = called active by the depositor; i = inactive; u = inconclusive; x = no result given; [ ] = dose if it differs, or a comment.

SMILES	PAX8 reporter	FGF22 binding-1	PGC1a acetyl inh	Env fusion inh	FN deposit inh	EWS-Fli block	FGF22 binding-2	TSA no protein	others
COc1ccc(/C=N/NC(=O)c2cccc([N+](=O)[O-])c2)cc1OC	-3.9	1.6*	x	4.8	-23.1	-9.2	0.034	i
C[C@@H]1CCCCO[C@H](CN(C)C(=O)Nc2ccc(F)cc2)[C@H](C)CN([C@@H](C)CO)C(=O)c2cc(NC(=O)Nc3ccc4c(c3)OCO4)ccc2O1	8.5	-0.4	2.5	-20.0[16.7 µM]	x	-57.8	x	x
C[C@H](CO)N1C[C@H](C)[C@@H](CN(C)C(=O)CN2CCOCC2)Oc2ncc(C#CCN(C)C)cc2C1=O	-23.9	0.2	0.6	-5.1[16.7 µM]	4.4	-1.5	x	x
O=C(NN1C(=O)CSC1=S)C(=O)NN1C(=O)CSC1=S	-12.1	2.4*	10.2	6.7	2.3	8.3	-0.042	i
Cc1noc(C)c1NC(=O)Nc1ccc2c(c1)C(=O)N([C@@H](C)CO)C[C@@H](C)[C@H](CN(C)C(=O)Nc1ccc3c(c1)OCO3)OCCCC[C@H](C)O2	x	0.0	6.1	11.9[16.7 µM]	-3.0	2.7	x	x
Cc1noc(C)c1S(=O)(=O)Nc1ccc2c(c1)C(=O)N([C@@H](C)CO)C[C@@H](C)[C@H](CN(C)S(=O)(=O)c1c(C)noc1C)OCCCC[C@@H](C)O2	4.8	-0.2	-3.9	-10.4[16.7 µM]	-3.7	-1.8	x	x
O=C(Nc1cccc(S(=O)(=O)N2CCCCC2)c1)C1=NN(c2ccccc2)C(=O)CC1	37.8	1.9*	-10.9	x	8.7	21.2	-0.096	i
CC(=O)Nc1ccc(S(=O)(=O)NCCc2c[nH]c3ccc(C)cc23)cc1	1.5	1.4*	x	3.2	5.3	7.7	0.079	i
Nc1ccc(C(=O)N/N=C/c2c[nH]c3ccccc23)cc1	-12.7	2.7*	-4.4	1.8	5.5	-34.2	0.148	i	FGF22 TSA=-0.2
CCOC(=O)C1=C(C)Nc2ccccc2N=C1N	-7.2	0.0	6.8	-4.5	-3.8	4.3	x	x
CC(=O)Nc1cccc(NC(=O)c2ccc3[nH]c(C)c(C)c3c2)c1	-82.0	1.9*	x	-11.3	-2.6	-93.3	-0.012	i	FGF22 TSA=-0.2
C[C@@H]1CN([C@@H](C)CO)C(=O)c2cc(NC(=O)Nc3ccc(F)cc3)ccc2O[C@@H]1CN(C)C(=O)Nc1ccc(C(F)(F)F)cc1	x	x	1.8	34.4[16.7 µM]	x	-8.5	x	x
CCC(C)N(C(=O)COc1ccc(-c2nnco2)cc1)C1CCS(=O)(=O)C1 (stereo unspecified)	0.0	36.1*	-0.6	-0.1	-4.8	-0.7	-0.045	i
COc1ccc([N+](=O)[O-])cc1/C=N/Nc1nn[nH]n1	-5.5	1.5*	2.8	6.8	9.7	-3.8	-0.04	i
O=c1[nH]cc(F)c(=O)n1C1OC(CO)C(O)C1O (stereo unspecified)	-1.4	0.2	x	8.0	4.2	-1.5	x	x
CC1CCCCC12NC(=O)N(CC(=O)Nc1sccc1C(N)=O)C2=O (stereo unspecified)	8.0	-0.1	0.9	-8.4	5.2	-7.5	x	x
CCCNC(=O)N1CC(=O)N2[C@H](CO)[C@@H](c3ccc(-c4cccc(C)c4)cc3)[C@@H]2C1	5.4	2.2*	4.9	x	x	6.7	0.222[42 µM]	i
CC(C)(C)c1cc(CCC(=O)NCc2ccncc2)cc(C(C)(C)C)c1O	x	x	-2.9	x	x	x	x	x
CCN(CC)c1ccc(C(=S)N2CCN(c3ccccc3)CC2)cc1	x	x	-6.9	-26.9	14.1	x	x	x
CC(C)C#Cc1cnc2c(c1)C(=O)N([C@H](C)CO)C[C@@H](C)[C@H](CN(C)C(=O)Nc1ccccc1)O2	x	-0.1	1.6	15.4[16.7 µM]	-3.0	-5.8	x	x
CO[C@@H]1CN(C)C(=O)c2cc(NC(=O)c3cc(C)on3)ccc2OC[C@H](C)N(C)C[C@@H]1C	1.9	0.0	7.7	-1.3[16.7 µM]	x	0.5	x	x
Nc1nnnn1/N=C/C=C/c1ccccc1	x	x	2.8	x	x	x	x	x
COc1cc(OC)cc(C(=O)N/N=C2/SCC(=O)N2Cc2ccco2)c1	-11.6	-0.3	1.1	-9.7	-9.5	-19.2	x	x
COC(=O)c1ccc2nc(-c3ccc4c(c3)OCO4)cn2c1	21.5	41.9	0.4	-6.9	4.2	2.1	x	x
C[C@H]1CN([C@@H](C)CO)S(=O)(=O)c2ccc(-c3ccncc3)cc2O[C@H]1CN(C)C(=O)Nc1ccc(C(F)(F)F)cc1	x	2.0*	15.2	8.4[16.7 µM]	9.2	8.2	0.048	i
SMILES	PAX8 reporter	FGF22 binding-1	PGC1a acetyl inh	Env fusion inh	FN deposit inh	EWS-Fli block	FGF22 binding-2	TSA no protein	others
Cc1ccc(S(=O)(=O)N2CCN(C(=O)c3cc(S(=O)(=O)N4CCOCC4)c(Cl)cc3Cl)CC2)cc1	-24.3	0.0	5.5	1.4	-8.4	7.8	x	x
Cc1cc(C)nc(NS(=O)(=O)c2ccc(NC(=O)c3ccc(S(=O)(=O)N(C)C)cc3)cc2)n1	18.8	0.0	-3.4	-1.5	-1.0	22.5	x	x
C[C@H]1CN([C@@H](C)CO)C(=O)c2cccc(NS(=O)(=O)c3cccs3)c2O[C@@H]1CN(C)Cc1ccc(C(=O)Nc2ccccc2N)cc1	1.5	-0.4	0.6	x	x	6.5	x	x
CC1(C(=O)NCc2cccc(C(F)(F)F)c2)CCN1Cc1cc2ccccc2o1 (stereo unspecified)	11.7	-0.2	1.3	19.9	-0.5	4.5	x	x
Nc1nonc1N/N=C\c1ccccc1	0.2	2.0*	-9.0	27.9	3.7	-3.5	0.596	i
Cc1ccc(S(=O)(=O)Nc2ccc3c(c2)C(=O)N([C@@H](C)CO)C[C@@H](C)[C@@H](CN(C)C)O3)cc1	2.1	1.9*	-6.1	x	1.6	-0.9	-0.025	i
COc1ccc(NC(=O)N(C)C[C@@H]2Oc3ccc(NS(=O)(=O)c4cccs4)cc3CC(=O)N([C@H](C)CO)C[C@H]2C)cc1	3.4	28.0*	2.5	3.8[16.7 µM]	x	-11.0	-0.011	i
Cc1ccc(NC(=O)c2sc3ncn(CC(=O)N4CCN(c5ccccn5)CC4)c(=O)c3c2C)cc1F	2.4	1.4*	-8.6	0.4	9.3	-9.2	0.091	i
COc1cc(/C=N/NC(=O)c2[nH]nc3c2CCc2ccccc2-3)ccc1O	16.7	1.7*	1.2	13.4	-5.9	8.1	0.684	i
Nc1cccc(-c2nc3ccc(C(=O)c4ccccc4)cc3[nH]2)c1	-99.7	12.9*	x	i	-3.2	-63.4	0.031	i	FGF22 TSA=0.3
CC(C)C#Cc1ccc([C@@H]2[C@H](CO)N3C(=O)CN(C(=O)C4CCCCC4)C[C@@H]23)cc1	-4.4	1.2*	3.1	x	x	-3.0	0.341	i
